From PubChem BioAssay
KCNQ1 pot = potentiators or activators of human KCNQ1 potassium channel; CHO-K1 KCNQ1, thallium flux FluxOR fluorescence; active compounds read high; B-score at 10 µM; 310,000 compounds, 0.35% hits; AID 2648;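 active = fluorescence ratio B-score, a plate-corrected score, at least three library SD, with initial intensity B-score within 5 SD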
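Medium – assay buffer, equal DMSO in all wells · Material – CHO-K1 cell line with stable KCNQ1 potassium channel expression · Signal – kinetic FluxOR thallium fluorescence, 10-s 1-Hz baseline, 110-s post-stimulus read · Compound – single concentration per compound, DMSO matched to controls · Schedule – 37 °C overnight plating, 90-min dark dye load, 20-min compound pretreatment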
Mot1-301 SUMO = SUMOylation pathway inhibition by Mot1-301 growth rescue; 320,000 compounds, 1% hits; growth rescue, % at 18.8 µM; S. cerevisiae Mot1-301 growth rescue, ATP luminescence, 38.5C; percent above DMSO median, 100 means doubled;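 active = every valid replicate shows activation above 250% relative to neutral control wells; inactive = the rest, any valid replicate at or below 250%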
hERG rescue = hERG (human) protection from proarrhythmic block | AID 1511 | CHO-hERG, FluxOR thallium flux, dofetilide IC70 present | 310,000 compounds, 0.51% hits | activation (rescue from dofetilide block), less the hit threshold, % at 10 µM;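 active = activation above the mean of controls blocked by dofetilide plus 5 SD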;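 also: thallium influx through hERG after potassium depolarization seen as dye fluorescence rise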
KCC2 mod = KCC2 (human) Cl- transport modulation; Q9H2X9; KCC2 cells, thallium flux FluoZin-2 fluorescence; B-score of Tl+ flux slope (higher = more flux/activation; lower = inhibition) at 10 µM; 190,000 compounds, 2.2% hits; AID 1456;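 active = thallium flux slope and its plate-corrected score both differing from the plate sample mean at a set confidence after two filtering rounds, in either direction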;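 also: slope of fluorescence scaled to starting intensity during 10 to 20 s after thallium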
AI-2 QS modul = modulates the Vibrio harveyi AI-2 quorum sensing system. Vibrio harveyi JMH597 AI-2 luminescence/OD600 ratio, 9 h; active compounds read low; strain lacks LuxN and CqsS sensors; 0 = neutral-control median. activity change, % at 7.5 µM. 300,000 compounds, 0.4% hits. AID 2094; in the data active = activity change below about -75%, passing the limit was not always enough;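 also: luminescence divided by OD600 gain over 9 h not by final OD600 alone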
KCNQ1 block = blocks the human KCNQ1 potassium channel; P51787; 310,000 compounds, 1.3% hits; B-score at 10 µM; CHO-K1 KCNQ1, FluxOR thallium flux fluorescence; active compounds read high; AID 2642;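 active = compounds whose thallium flux B-score, printed positive for inhibition, exceeds three library SD while starting fluorescence stays within three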;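 also: channel opened by potassium depolarization with thallium stimulus after 20 min compound exposure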
KCNQ1 block val = human KCNQ1 channel inhibition, validation assay; shares compounds with KCNQ1 block; KCNQ1 cell line, FluxOR thallium flux fluorescence; inhibition, % at 10 µM; 1,600 compounds, 93% hits;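 active = primary screen active, with duplicate mean exceeding buffer control mean plus 3 SD of buffer wells, cut at about 28% in these data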
CHO KCNQ1 ctr = KCNQ1 inhibitor counter-screen hit in parental CHO cells. shares compounds with KCNQ1 block. parental CHO-K1, FluxOR thallium flux fluorescence ratio; active compounds read low; zero means no signal rise above baseline. fluorescence ratio (Tl flux) at 10 µM. 1,600 compounds, 21% hits;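 active = mean of duplicate thallium-flux fluorescence ratios in parental host cells more than 5 SD below the buffer control mean, cut at about 0.38 in these data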;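 also: ratio is peak minus minimum fluorescence divided by baseline fluorescence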
KCNQ1 ephys val = confirmation of human KCNQ1 potassium channel inhibitors by electrophysiology; 490 compounds, 20% hits; KCNQ1-CHO cells, automated patch clamp current; calls only at 10 µM; shares compounds with KCNQ1 block;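 active = KCNQ1 current drop exceeding 3 SD of negative control wells, seen in both duplicate runs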;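 also: steady state current during a 2 s step from -80 to +40 mV; negative values mean current inhibition and positive values mean potentiation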
KCNQ2 inh = selectivity of KCNQ1 inhibitors: inhibition of rat KCNQ2 channel; shares compounds with KCNQ1 block; KCNQ2 cells, FluxOR thallium flux fluorescence; inhibition, % at 10 µM; 1,600 compounds, 71% hits; AID 651746;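 active = mean percent inhibition of the KCNQ2 thallium signal more than 5 SD above the buffer-only control wells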;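 also: KCNQ2 expressed in CHO cells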
KCNQ1 KCNE1 spec = KCNQ1 inhibitor that also blocks human KCNQ1/KCNE1 channel; inhibition, % at 10 µM; KCNQ1/KCNE1 cells, FluxOR thallium flux fluorescence; 1,600 compounds, 77% hits; shares compounds with KCNQ1 block;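 active = mean percent inhibition of duplicate wells above the buffer-only control mean plus 3 SD of those controls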
Target sequence (P51787 whole entry, looked up): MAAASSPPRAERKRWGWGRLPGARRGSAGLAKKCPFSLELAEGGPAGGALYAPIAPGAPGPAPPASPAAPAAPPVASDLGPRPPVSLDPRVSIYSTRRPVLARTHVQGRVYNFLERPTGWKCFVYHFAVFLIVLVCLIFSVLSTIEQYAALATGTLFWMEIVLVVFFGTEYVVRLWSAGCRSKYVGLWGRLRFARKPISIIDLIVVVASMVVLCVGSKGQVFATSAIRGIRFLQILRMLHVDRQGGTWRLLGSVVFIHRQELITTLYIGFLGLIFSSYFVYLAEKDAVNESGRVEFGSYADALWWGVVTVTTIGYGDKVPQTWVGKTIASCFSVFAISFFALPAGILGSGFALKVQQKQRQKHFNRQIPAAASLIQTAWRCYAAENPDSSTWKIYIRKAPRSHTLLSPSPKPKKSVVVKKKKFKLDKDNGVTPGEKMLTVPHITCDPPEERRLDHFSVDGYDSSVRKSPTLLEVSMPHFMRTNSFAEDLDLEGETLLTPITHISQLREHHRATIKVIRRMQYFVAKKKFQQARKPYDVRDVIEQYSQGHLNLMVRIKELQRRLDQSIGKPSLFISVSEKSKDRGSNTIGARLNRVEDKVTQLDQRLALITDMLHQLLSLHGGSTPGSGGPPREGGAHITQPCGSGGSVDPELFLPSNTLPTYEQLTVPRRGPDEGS
Of the large screens only hits and unclear results are named; the others gave an inactive call (follow-up assays come after a bar, where shown). Rows were chosen to be rich in hits. Some 4.2% of all compounds tested hit in one or more screens of this group.

CN1CCN(C(=O)c2ccc3ccccc3c2)CC1	none
Cc1onc(-c2ccccc2)c1C(=O)OCCOc1cccc(Cl)c1	KCNQ1 block 7 (no result: KCC2 mod) | KCNQ1 block val 86 | CHO KCNQ1 ctr inactive | KCNQ2 inh 86% | KCNQ1 KCNE1 spec 150%
O=C(O)c1cccc(NS(=O)(=O)c2cc(S(=O)(=O)c3ccc(Cl)cc3)ccc2Cl)c1	none (no result: KCC2 mod)
O=C1CNC(=O)/C1=C\N1CCN(C(c2ccccc2)c2ccccc2)CC1	none
CCOC(=O)c1cc2cc(OCc3ccccc3)ccc2nc1C	none (no result: KCC2 mod)
COc1ccc(N(C(=O)Nc2ccc(Cl)cc2)C2=NCCC2)cc1	KCNQ1 block 12 | KCNQ1 block val 130 | CHO KCNQ1 ctr 0.37 | KCNQ2 inh 132% | KCNQ1 KCNE1 spec 200%
Cc1cc(C)nc(NC(=NCCc2c[nH]c3ccccc23)NC(=O)Nc2ccccc2)n1	KCNQ1 block 7 | KCNQ1 block val 134 | CHO KCNQ1 ctr 0.38 | KCNQ2 inh 87% | KCNQ1 KCNE1 spec 199%
CC(C)(C)C(=O)NC1CC2CCCC(C1)N2C(=O)Nc1ccccc1Cl (stereo not given)	none (no result: KCC2 mod)
Cc1ccc(C(=O)N/N=C\c2cccn2C)cn1	none
COc1cc(C(=O)NNC(=O)C2CCCC2)cc(OC)c1OC	none (no result: KCC2 mod)
CC(C)(C)OC(=O)NCc1n[nH]c(=S)n1C1CC1	none
CC(C)OC(=O)CSc1nc2c(c(C3CC=CCC3)c1C#N)CCC2 (stereo not given)	KCNQ1 block 10 | KCNQ1 block val 96 | CHO KCNQ1 ctr 0.38 | KCNQ2 inh 132% | KCNQ1 KCNE1 spec 106%
CCCSc1nsc(NC(=O)CC)n1	none
O=C(Nc1ccc(Cl)cc1)Nc1ccc2c(c1)N1CCN=C1S2	KCNQ1 block 12 | KCNQ1 block val 106 | CHO KCNQ1 ctr inactive | KCNQ1 ephys val inactive | KCNQ2 inh 65% | KCNQ1 KCNE1 spec 110%
CCOC(=O)c1ccc(CC(=O)c2ccc(O)cc2O)o1	none (no result: Mot1-301 SUMO)
CCN(CC)C(=O)CSc1ccccc1N	none
Clc1ccc(-c2cc3ccccc3nc2N2CCCC2)cc1	KCNQ1 block 12 (no result: KCC2 mod) | KCNQ1 block val 130.0 | CHO KCNQ1 ctr inactive | KCNQ1 ephys val inactive | KCNQ2 inh 82.7% | KCNQ1 KCNE1 spec 167.0%
CN1C(=O)/C(=C\c2ccccc2F)Sc2ccc(C(=O)NC3CCN(Cc4ccccc4)CC3)cc21	none (no result: KCC2 mod)
Cc1cc(C)c(S(=O)(=O)n2ccc3ccccc32)c(C)c1	KCNQ1 block 9 (no result: KCC2 mod) | KCNQ1 block val 105.5 | CHO KCNQ1 ctr 0.378 | KCNQ2 inh 116.3% | KCNQ1 KCNE1 spec 141.5%
Cc1sc(NC(=O)CSc2ncn(-c3ccccc3)n2)nc1-c1ccccc1	KCNQ1 block 6 | KCNQ1 block val 32 | CHO KCNQ1 ctr inactive | KCNQ2 inh 77% | KCNQ1 KCNE1 spec inactive
Nc1nc(SCn2nnc3ccccc3c2=O)n[nH]1	none
COc1ccc(-c2cn(Cc3ccc(C(=O)NCc4ccc(C)cc4)cc3)c(C(C)N)n2)cc1 (stereo not given)	none (no result: KCC2 mod)
Cc1nnc(NC(=O)CSc2nnnn2Cc2ccccc2)s1	none
